Assay outcomes deposited in PubChem BioAssay by Johns Hopkins Ion Channel Center.
A selection: hits, their analogues and other compounds. The true share with any hit is near 2.9%.
TRPC4 act: activators of mouse TRPC4 channel, primary screen, Fluo4 calcium, HEK293 TRPC4beta/mu-opioid cells | Short transient receptor potential channel 4 (Mus musculus), Q9QUQ5 | Fluo4 calcium fluorescence; hits give high values | B-score at 10 µM | 310,000 compounds, 0.49% hits | AID 2237, 2010;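 active = B-score above 5 SD of library B-scores, and initial fluorescence ratio not above library mean plus 5 SD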;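 also: positive B-score marks a calcium rise read as TRPC4 activation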
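System: HEK293 cells stably co-expressing mouse TRPC4beta and mu-opioid receptor; Schedule: Fluo4 dye loading 45 min at room temperature, 110 s recording; Detection: Fluo4 fluorescence, kinetic; Evaluation: B-scored integrated calcium fluorescence ratio; Controls: buffer (low) and maximal DAMGO (high).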
TRPC4 PAM: positive allosteric modulators of TRPC4, primary screen, cell-based, mouse TRPC4beta, HEK293 mu-opioid, Fluo-4 calcium. DAMGO EC20, Fluo-4 Ca2+ flux; hits give high values. B-score at 10 µM. 310,000 compounds, 0.42% hits. Short transient receptor potential channel 4 (Mus musculus), Q9QUQ5;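 active = B-score of calcium response area above 5 SD of library B-scores, with initial fluorescence ratio within 5 SD of library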;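 also: B-score of integrated fluorescence ratio over time as area under calcium response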
TRPC4 block: inhibitors of mouse TRPC4 channel, primary screen, Fluo4 calcium, HEK293 TRPC4beta/mu-opioid cells | Short transient receptor potential channel 4 (Mus musculus), Q9QUQ5 | DAMGO-evoked Fluo4 calcium flux; hits give low values | B-score at 10 µM | 300,000 compounds, 0.39% hits;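 active = B-score over 3 SD under the library average, no early fluorescence shift, positive overall ratio signal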
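Signal: kinetic Fluo4 fluorescence imaging of calcium influx. Material: stable TRPC4beta/mu-opioid receptor HEK293 cells. Probe or stimulus: DAMGO in two steps, submaximal then maximal.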
TRPC6 activator: mouse TRPC6 channel activators, primary screen, cell-based, HEK293, membrane potential dye; HEK293-TRPC6 membrane potential dye fluorescence; hits give high values; B-score at 10 µM; AID 2550, 2010; 310,000 compounds, 0.13% hits;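 active = B-score of the integrated fluorescence ratio above library mean plus 3 SD, and starting fluorescence ratio within library mean plus 5 SD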;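 also: higher score means more depolarization so channel activation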
Target sequence (Q61143 whole entry, looked up): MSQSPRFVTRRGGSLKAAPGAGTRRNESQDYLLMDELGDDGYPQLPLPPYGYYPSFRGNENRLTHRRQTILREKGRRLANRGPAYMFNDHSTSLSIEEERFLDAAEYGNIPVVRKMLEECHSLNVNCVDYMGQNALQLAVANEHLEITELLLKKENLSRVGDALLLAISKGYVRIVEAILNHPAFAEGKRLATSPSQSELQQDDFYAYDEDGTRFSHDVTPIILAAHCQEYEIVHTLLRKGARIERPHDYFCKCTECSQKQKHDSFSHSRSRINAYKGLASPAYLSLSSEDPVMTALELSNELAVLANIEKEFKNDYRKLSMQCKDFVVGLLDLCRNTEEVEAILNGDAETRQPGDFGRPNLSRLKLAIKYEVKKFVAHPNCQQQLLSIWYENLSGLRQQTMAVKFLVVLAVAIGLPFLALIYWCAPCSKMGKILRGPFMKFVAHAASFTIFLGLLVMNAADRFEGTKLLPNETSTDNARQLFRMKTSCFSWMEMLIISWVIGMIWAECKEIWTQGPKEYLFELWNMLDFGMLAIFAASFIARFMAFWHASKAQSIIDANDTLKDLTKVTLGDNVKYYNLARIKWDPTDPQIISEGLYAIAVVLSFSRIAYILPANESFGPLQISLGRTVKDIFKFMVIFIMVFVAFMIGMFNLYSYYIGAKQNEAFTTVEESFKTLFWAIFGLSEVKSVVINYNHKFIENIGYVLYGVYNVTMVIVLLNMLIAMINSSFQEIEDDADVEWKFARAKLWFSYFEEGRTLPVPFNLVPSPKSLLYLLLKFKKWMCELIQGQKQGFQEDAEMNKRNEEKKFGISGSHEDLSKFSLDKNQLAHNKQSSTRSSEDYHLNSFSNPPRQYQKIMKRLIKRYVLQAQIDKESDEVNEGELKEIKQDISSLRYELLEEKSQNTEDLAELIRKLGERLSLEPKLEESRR
TRPC6 inh: mouse TRPC6 channel inhibitors, primary screen, cell-based, HEK293, membrane potential dye | Short transient receptor potential channel 6 (Mus musculus), Q61143 | ACh-evoked depolarization; hits give low values | B-score at 10 µM | 310,000 compounds, 1.1% hits | AID 2553, 2010;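 active = B-score under library mean minus 3 SD, initial fluorescence not abnormally high, positive integrated signal ratio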;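 also: B-score derived from integrated fluorescence ratio over the kinetic read; more negative B-score means stronger inhibition of depolarization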
Kir21 inh: inhibitors of mouse Kir2.1 inward-rectifier potassium channel | HEK293-Kir2.1, FluxOR thallium flux fluorescence; hits give low values | B-score at 10 µM | 310,000 compounds, 0.85% hits | AID 1672, 2009;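 active = fluorescence ratio B-score at or below minus 3 SD of library scores, with starting-brightness B-score within 2 SD, cut at about -4.2 in these data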;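 also: channel flux triggered by added potassium and thallium sulfate stimulus; B-score of peak minus minimum fluorescence over baseline after thallium stimulus; more negative B-score means stronger Kir2.1 block with less thallium influx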
TRPC4 sel inh 2: second check of whether TRPC6 inhibitors also affect mouse TRPC4 | HEK293 TRPC4/MOR, membrane potential dye fluorescence; channel activated by saturating DAMGO dose | 920 compounds, 42% hits | shares compounds with TRPC6 inh | inhibition, % at 10 µM;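 active = compounds whose fluorescence signal differed from control wells by over 3 SD, either direction, in both duplicate plates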
TRPC4 spec: mouse TRPC4 modulation by TRPC6 hits, confirmation, selectivity assay for TRPC6 inhibitor project, cell-based, HEK293 TRPC4/mu-opioid, membrane potential dye. membrane potential fluorescence. 920 compounds, 61% hits. activity change, negative = inhibition, % at 10 µM. shares compounds with TRPC6 inh. AID 2777, 2010;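 active = rise or fall in signal beyond 3 SD of buffer-only wells in both replicate plates, either sign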;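 also: integrated kinetic ratio of fluorescence range over baseline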
HEK293 MPD ctr 2-1: nonspecific membrane potential effects, parental HEK293, confirmation, counter-screen for TRPC6 inhibitor project, cell-based, second counter screen. 920 compounds, 31% hits. shares compounds with TRPC6 inh. AID 2779, 2010. signal change vs control, % at 10 µM. parental HEK293 membrane potential dye fluorescence; maximal acetylcholine challenge after compound addition;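 active = membrane potential signal moving either way by over 3 SD of the maximum-effect control, in both duplicate plates, meaning non-specific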
HEK293 MPD ctr-1: membrane potential modulation in parental HEK293, confirmation, counter-screen for TRPC6 inhibitor project, cell-based. shares compounds with TRPC6 inh. parental HEK293 membrane potential dye fluorescence. membrane potential signal change, % at 10 µM. 920 compounds, 60% hits. AID 2780, 2010;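 active = membrane potential signal shifting up or down by more than 3 SD of buffer-only wells, on both duplicate plates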
HEK293 MPD ctr-2: parental HEK293 membrane potential modulation, confirmation, counter-screen for TRPC6 modulator project, cell-based; shares compounds with TRPC6 inh; membrane potential dye fluorescence; membrane potential signal change, % at 10 µM; 2,400 compounds, 51% hits;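 active = membrane potential signal moves up or down beyond 5 SD from buffer-only wells, on both duplicate plates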
HEK293 MPD ctr 2-2: second counter-screen for TRPC6 modulators: effect in parental HEK293 cells | shares compounds with TRPC6 inh | inhibition, % at 10 µM | membrane potential dye fluorescence; after compound, maximal acetylcholine stimulation | 2,400 compounds, 14% hits;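 active = membrane potential signal drops by more than 5 SD from the mean control signal, in both duplicate plates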;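 also: plate controls were acetylcholine ECmax control wells for no effect and buffer only wells for full effect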
TRPC4/MOR mod: TRPC4 modulation by TRPC6 hit compounds, confirmation, selectivity assay for TRPC6 modulator project, cell-based, HEK293 TRPC4/mu-opioid, membrane potential dye, mouse. shares compounds with TRPC6 inh. membrane potential fluorescence. percent change from control (negative = decrease, positive = increase), % at 10 µM. 2,400 compounds, 69% hits;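 active = membrane potential signal moved up or down beyond 5 SD of buffer control wells, in both duplicate plates, actives on both sides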;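 also: plate controls were assay buffer wells for no effect and DAMGO maximal-effect wells for full effect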
TRPC4 ctr inh 2: mouse TRPC4 off-target activity of TRPC6 modulators, second screen | shares compounds with TRPC6 inh | AID 488928 | inhibition, % at 10 µM | HEK293 TRPC4/mu-opioid, membrane potential dye fluorescence; stimulated with maximal-effect DAMGO | 2,400 compounds, 55% hits;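 active = drop in membrane potential signal beyond 5 SD of the control wells in both duplicate plates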;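 also: TRPC4 counter screen for TRPC6 hits run under conditions tuned for TRPC6 not TRPC4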
TRPC6 block conf: mouse TRPC6 channel inhibitors, confirmation, HEK293 cells, membrane potential dye, duplicate | shares compounds with TRPC6 inh | ACh-evoked depolarization | inhibition, % at 10 µM | 3,300 compounds, 43% hits | AID 488960, 2010;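 active = fluorescence ratio falls more than 5 SD below the full-stimulation control mean, in both duplicate runs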;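 also: integrated fluorescence ratio of peak minus minimum over baseline after agonist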
TRPC6 act conf: mouse TRPC6 channel activators, confirmation, HEK293 cells, membrane potential dye, duplicate; 2,800 compounds, 11% hits; AID 488961, 2010; shares compounds with TRPC6 inh; HEK293-TRPC6 membrane potential dye fluorescence, FDSS; activation, % at 10 µM;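 active = ratio signal rise beyond 5 SD above unstimulated control wells' mean, seen in both duplicate runs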;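 also: plate controls were buffer EC0 wells for no effect and acetylcholine ECmax response for full effect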
* hit, by the source's call; i = inactive; x = no result shown.

SMILES	TRPC4 act	TRPC4 PAM	TRPC4 block	TRPC6 activator	TRPC6 inh	Kir21 inh	HEK293 MPD ctr-2	HEK293 MPD ctr 2-2	TRPC4/MOR mod	TRPC4 ctr inh 2	TRPC6 block conf	TRPC6 act conf	others
CCN(CC)S(=O)(=O)c1ccc2c(c1)c(=O)c(C(=O)NCCN(C)CCc1ccccc1)cn2C	i	i	i	i	-5.4*	0.91	-64%*	i	-17%*	63%*	i	i
CCC(C)NC(=O)CN1C(=O)NC2(CCc3ccccc3C2)C1=O (stereo unspecified)	i	i	i	i	i	-0.89	x	x	x	x	x	x
Cc1nc2c(C(=O)N3CCCCC3)cnn2c(C)c1Cc1ccccc1F	i	i	i	22*	-11*	0.45	147%*	i	28%*	30%*	114%*	178%*
CCCn1c(Cc2ccccc2)n[nH]c1=S	i	i	i	i	i	3.2	x	x	x	x	x	x
Cc1nnc2n(-c3ccccc3)c(=O)c3c4c(sc3n12)CCCC4	i	i	i	i	i	-0.1	x	x	x	x	x	x
Cc1ccc(OCCOC(=O)c2sc(=S)n(C)c2C)cc1	i	i	i	i	i	-0.03	x	x	x	x	x	x
COc1cc(NC(=O)Cc2cccs2)cc(OC)c1	i	i	i	i	i	2.6	x	x	x	x	x	x
Cc1ccccc1Nc1nc(N)nc(COC(=O)[C@@H](NC(=O)c2ccccc2Cl)C(C)C)n1	i	i	i	i	i	-0.06	x	x	x	x	x	x
CS(=O)(=O)N(CC(=O)NCc1ccccc1Cl)C1CCCCC1	i	i	i	i	-6.5*	-1.6	134%*	i	22%*	i	i	x
CN(c1ccccc1)c1ncccn1	i	i	i	i	i	0.81	x	x	x	x	x	x
OC(C#CCCN1CCCCC1)(c1ccccc1)c1ccccc1	i	i	i	i	-8.8*	0.41	x	x	x	x	72%*	x	TRPC4 sel inh 2=i;TRPC4 spec=6.0%*;HEK293 MPD ctr 2-1=14%*;HEK293 MPD ctr-1=6.0%*
CC1CCCCN1S(=O)(=O)c1ccccc1[N+](=O)[O-] (stereo unspecified)	i	i	i	i	i	-0.19	x	x	x	x	x	x
Cc1cc(NC(=O)CSc2nncn2N)no1	i	i	i	i	i	1.3	x	x	x	x	x	x
O=C(Nc1ccccc1-c1ccccc1)NC1CC2CCCC(C1)N2CCc1ccccc1 (stereo unspecified)	i	i	i	i	-7*	-0.46	x	x	x	x	65%*	i	TRPC4 sel inh 2=46%*;TRPC4 spec=i;HEK293 MPD ctr 2-1=i;HEK293 MPD ctr-1=-0.2%*
Cc1cc(C)c(OCCCNC2CCCC2)c(Br)c1	i	i	i	12*	-5.4*	-3.4	201%*	i	43%*	54%*	i	94%*
Cn1nc([N+](=O)[O-])nc1N1CCN(c2ccc(F)cc2)CC1	i	i	i	i	-7*	1	x	x	x	x	i	i	TRPC4 sel inh 2=i;TRPC4 spec=i;HEK293 MPD ctr 2-1=i;HEK293 MPD ctr-1=i
O=C(C1CCC(CNS(=O)(=O)c2cccc3nsnc23)CC1)N1CCN(c2ccccn2)CC1 (stereo unspecified)	i	i	i	i	i	0.66	x	x	x	x	x	x
CCCCN(C)CCCNC(=O)c1cc(-c2cccnc2)nc2ccccc12	i	i	i	i	i	-0.01	x	x	x	x	x	x
CCCCn1c(=NC(=O)c2ccco2)c(C(=O)OCC)cc2c(=O)n3ccccc3nc21	i	i	i	i	-5.8*	0.56	i	i	i	i	i	i
COc1ccc(-c2csc(N(CCCN(C)C)C(=O)c3ccccc3Cl)n2)cc1	i	i	i	i	-7.9*	-2.4	x	x	x	x	59%*	i	TRPC4 sel inh 2=37%*;TRPC4 spec=i;HEK293 MPD ctr 2-1=i;HEK293 MPD ctr-1=i
COc1ccc(C2c3c(ncn(CCN4CCOCC4)c3=N)Oc3ccc4ccccc4c32)cc1OC (stereo unspecified)	i	i	i	i	-5.1*	-0.05	204%*	i	34%*	40%*	i	x
O=C(NCCCN1CCOCC1)c1ccc2c(c1)N(Cc1cccc(Cl)c1)C(=O)CS2	i	i	i	i	-5*	-1.6	664%*	160%*	133%*	41%*	93%*	x
